The source of these data is ChEMBL document CHEMBL2331083, “Magnolia Extract, Magnolol, and Metabolites: Activation of Cannabinoid CB2 Receptors and Blockade of the Related GPR55” (ACS Med Chem Lett, 2013).

The structures appear in SMILES notation. Active and inactive are the calls of the source. No cut-off for these calls is given here.

In experiment [1] the target is T1, Monoglyceride lipase (Rattus norvegicus) (UniProt Q8R431).
T1 sequence (whole entry): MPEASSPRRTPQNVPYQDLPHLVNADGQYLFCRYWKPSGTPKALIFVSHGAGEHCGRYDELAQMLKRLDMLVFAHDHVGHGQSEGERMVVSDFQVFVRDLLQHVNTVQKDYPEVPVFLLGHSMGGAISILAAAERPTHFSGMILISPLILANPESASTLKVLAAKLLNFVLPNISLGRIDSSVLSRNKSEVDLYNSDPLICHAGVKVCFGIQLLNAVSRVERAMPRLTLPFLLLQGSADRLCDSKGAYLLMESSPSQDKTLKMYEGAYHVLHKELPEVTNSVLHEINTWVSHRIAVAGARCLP
Briefly: Inhibition of MAGL in rat brain microsome using pyrenylbutanamide as substrate after 60 mins by HPLC analysis. Type of experiment: microsomes. Put shortly:
(§1)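 Rat brain preparations were used as the FAAH or MAGL enzyme source. Compounds were tested at 10 μM and the extract at 50 μg/mL, read as percent inhibition.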

Experiment [2] has as its target T2, Fatty-acid amide hydrolase 1 (Rattus norvegicus) (UniProt P97612).
T2 sequence (whole entry): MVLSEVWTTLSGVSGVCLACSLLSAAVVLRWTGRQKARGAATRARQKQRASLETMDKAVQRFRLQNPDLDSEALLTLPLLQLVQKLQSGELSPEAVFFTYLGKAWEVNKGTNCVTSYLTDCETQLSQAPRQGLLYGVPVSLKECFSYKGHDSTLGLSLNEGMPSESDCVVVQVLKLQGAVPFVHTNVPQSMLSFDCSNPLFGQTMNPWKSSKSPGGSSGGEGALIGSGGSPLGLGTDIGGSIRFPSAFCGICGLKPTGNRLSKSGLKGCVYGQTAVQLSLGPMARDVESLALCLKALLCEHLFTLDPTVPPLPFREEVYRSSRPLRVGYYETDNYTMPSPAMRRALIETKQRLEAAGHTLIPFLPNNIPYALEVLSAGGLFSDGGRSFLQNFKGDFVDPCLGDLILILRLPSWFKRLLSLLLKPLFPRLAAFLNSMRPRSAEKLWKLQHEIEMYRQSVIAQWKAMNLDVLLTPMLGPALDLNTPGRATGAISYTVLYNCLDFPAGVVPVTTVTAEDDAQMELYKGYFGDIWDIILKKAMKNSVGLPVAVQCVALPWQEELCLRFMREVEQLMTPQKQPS
Put plainly: Inhibition of FAAH in rat brain microsome using pyrenylbutanamide as substrate after 60 mins by HPLC analysis. Type of experiment: microsomes. Put shortly: as §1

Experiment [3] concerns the target G-protein coupled receptor 55 (Homo sapiens) (UniProt Q9Y2T6). Briefly: Antagonist activity at human GPR55 expressed in CHO cells assessed as inhibition of LPI-induced beta-arrestin translocation at 10 uM after 90 mins by luminescence assay. Type of experiment: cell-based. Put shortly:
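Human GPR55 expressed recombinantly in CHO cells. β-Arrestin recruitment stimulated by LPI (1 μM) was read as luminescence by β-galactosidase enzyme fragment complementation. Test agents at 10 μM, extract at 50 μg/mL, with the LPI response set to 100%. KB derived from the rightward shift of the LPI concentration-response curve with antagonist present at 10 μM. Three independent experiments in duplicate.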

Experiment [4] concerns the target T3, Cannabinoid receptor 2 (Homo sapiens, UniProt P34972). Put plainly: Displacement of [3H]CP55,940 from recombinant human CB2 receptor expressed in CHO cells after 2 hrs by liquid scintillation counting. Type of experiment: cell-based.
Experiment [5] has as its target T4, Cannabinoid receptor 1 (Homo sapiens, UniProt P21554). Put plainly: biochemical. Type of experiment: cell-based, CHO.
Experiment [6] concerns the target T3, Cannabinoid receptor 2. Briefly: Agonist activity at recombinant human CB2 receptor expressed in CHO cells assessed as inhibition of forskolin-induced cAMP accumulation at 100 uM after 5 mins by cAMP-competition binding assay relative to CP55,940. Type of experiment: functional, cell-based. Put shortly: (§2)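 Forskolin (10 μM)-stimulated cAMP accumulation in CHO cells stably expressing the human CB1 or CB2 receptor. Test agents at 100 μM. Efficacy given as a percentage of the maximal effect of the full agonist CP55,940 (1 μM), taken as 100%. At least three independent experiments, each run in duplicate.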

Experiment [7] concerns the target T4, Cannabinoid receptor 1. Put plainly: Agonist activity at recombinant human CB1 receptor expressed in CHO cells assessed as inhibition of forskolin-induced cAMP accumulation at 100 uM after 5 mins by cAMP-competition binding assay relative to CP55,940. Type of experiment: functional, cell-based. An outline of the steps:
as §2

Experiment [8] addresses T4, Cannabinoid receptor 1. Put plainly: Agonist activity at recombinant human CB1 receptor expressed in CHO cells assessed as inhibition of forskolin-induced cAMP accumulation after 5 mins by cAMP-competition binding assay. Type of experiment: functional, cell-based.
The subject of another experiment is CHO. Put plainly: Ratio of EC50 for recombinant human CB1 receptor expressed in CHO cells to recombinant human CB2 receptor expressed in CHO cells assessed as inhibition of forskolin-induced cAMP accumulation. Type of experiment: cell-based.
In experiment [9] the target is T4, Cannabinoid receptor 1. Briefly: Partial agonist activity at recombinant human CB1 receptor expressed in CHO cells assessed as inhibition of forskolin-induced cAMP accumulation at 100 uM after 5 mins by cAMP-competition binding assay relative to CP55,940. Type of experiment: functional, cell-based. An outline of the steps:
(§3)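 CHO cells recombinantly expressing human CB1 or CB2 receptor; forskolin (10 μM)-stimulated cAMP accumulation inhibited by test compound over a concentration range. Efficacy measured at 100 μM relative to the maximal effect of full agonist CP55,940 (1 μM) = 100%. EC50 from concentration-response curves; at least three independent experiments in duplicate, means ± SEM.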

For experiment [10], the target named is T3, Cannabinoid receptor 2. Briefly: Partial agonist activity at recombinant human CB2 receptor expressed in CHO cells assessed as inhibition of forskolin-induced cAMP accumulation at 100 uM after 5 mins by cAMP-competition binding assay relative to CP55,940. Type of experiment: functional, cell-based. An outline of the steps:
as §3

For experiment [11], the target named is G-protein coupled receptor 55 (Homo sapiens) (UniProt Q9Y2T6). Briefly: Antagonist activity at human GPR55 expressed in CHO cells assessed as inhibition of LPI-induced beta-arrestin translocation after 90 mins by luminescence assay. Type of experiment: cell-based. Put shortly:
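CHO cells expressing human GPR55; β-arrestin recruitment read as luminescence by β-galactosidase enzyme fragment complementation. LPI agonist curves run with and without test compound at 10 μM, giving a parallel shift from which KB was derived; single-point inhibition tested against LPI at 1 μM (100%). Three independent experiments in duplicate, means ± SEM.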

For experiment [12], the target named is T3, Cannabinoid receptor 2. As to conditions: CHO, 10 uM.
Experiment [13] deals with T3, Cannabinoid receptor 2. Put plainly: Agonist activity at recombinant human CB2 receptor expressed in CHO cells assessed as inhibition of forskolin-induced cAMP accumulation after 5 mins by cAMP-competition binding assay. Type of experiment: functional, cell-based.

G-protein coupled receptor 55 (Homo sapiens), sequence (Q9Y2T6 whole entry, the tested form may be a part): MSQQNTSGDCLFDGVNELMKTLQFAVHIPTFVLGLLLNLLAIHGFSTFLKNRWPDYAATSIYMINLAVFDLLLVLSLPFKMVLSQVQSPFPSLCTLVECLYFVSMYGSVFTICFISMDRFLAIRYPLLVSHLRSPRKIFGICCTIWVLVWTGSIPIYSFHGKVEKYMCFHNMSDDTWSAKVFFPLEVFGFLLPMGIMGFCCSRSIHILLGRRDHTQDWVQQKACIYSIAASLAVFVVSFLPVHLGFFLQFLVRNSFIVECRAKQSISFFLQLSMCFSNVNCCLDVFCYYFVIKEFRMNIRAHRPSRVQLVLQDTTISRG
T3 sequence (P34972 whole entry): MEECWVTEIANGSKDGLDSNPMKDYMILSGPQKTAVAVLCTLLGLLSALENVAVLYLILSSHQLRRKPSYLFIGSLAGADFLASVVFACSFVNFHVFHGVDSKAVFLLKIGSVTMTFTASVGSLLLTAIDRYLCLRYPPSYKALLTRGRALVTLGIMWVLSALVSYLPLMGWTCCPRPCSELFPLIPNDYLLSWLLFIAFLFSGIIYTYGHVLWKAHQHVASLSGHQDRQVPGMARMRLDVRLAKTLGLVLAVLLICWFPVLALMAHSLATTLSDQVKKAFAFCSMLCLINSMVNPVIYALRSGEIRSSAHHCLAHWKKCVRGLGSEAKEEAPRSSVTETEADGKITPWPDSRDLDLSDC
T4 sequence (P21554 whole entry): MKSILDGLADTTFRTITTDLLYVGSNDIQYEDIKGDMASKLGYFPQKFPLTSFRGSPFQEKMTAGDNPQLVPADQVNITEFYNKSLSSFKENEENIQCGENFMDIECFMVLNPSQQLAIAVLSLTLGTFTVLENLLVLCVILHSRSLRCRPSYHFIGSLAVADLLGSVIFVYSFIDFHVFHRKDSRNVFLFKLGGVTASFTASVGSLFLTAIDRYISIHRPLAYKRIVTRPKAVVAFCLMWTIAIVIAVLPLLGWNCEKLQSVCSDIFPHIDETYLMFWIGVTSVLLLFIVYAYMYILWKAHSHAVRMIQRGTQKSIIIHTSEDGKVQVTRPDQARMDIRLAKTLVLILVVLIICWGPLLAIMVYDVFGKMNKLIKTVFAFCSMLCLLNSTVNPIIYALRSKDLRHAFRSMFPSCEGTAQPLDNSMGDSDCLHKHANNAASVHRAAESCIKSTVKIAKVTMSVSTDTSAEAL

For the compound `C=CCc1ccc(O)c(-c2cc(CC(O)CO)ccc2O)c1` (racemic), the inhibition result in experiment [1] and in experiment [2] was “inactive” throughout. Further, in experiment [3], the inhibition turned out to be 4%. For the same compound, the Ki at Cannabinoid receptor 2 [4] and on Cannabinoid receptor 1 [5] was above 10 µM in each case.

Take `C=CCc1ccc(O)c(-c2ccc(O)c(CC=C)c2)c1` [HONOKIOL]: the inhibition entry in experiment [1] and in experiment [2] was “inactive” in each case. The inhibition in [3] was 42%. Further, the Efficacy on Cannabinoid receptor 2 [6] is 0%; at Cannabinoid receptor 1 [7], 168%. The EC50 on Cannabinoid receptor 1 [8] is above 10 µM. The Ki on Cannabinoid receptor 2 [4] was 5.61 µM; at Cannabinoid receptor 1 [5], 6.46 µM.

As to `C=CCc1ccc(O)c(-c2cc(CC=C)ccc2O)c1` [MAGNOLOL], the Ratio EC50 in the experiment on CHO amounted to 6. The inhibition result in experiment [1] and in experiment [2] was “inactive” each time. Also, the values for the EC50 on Cannabinoid receptor 1 [9] and at Cannabinoid receptor 2 [10] were 18.3 µM and 3.28 µM, respectively. For the same compound, the inhibition in experiment [3] came to 0%. Also, the figures for the Efficacy at Cannabinoid receptor 2 [6] and on Cannabinoid receptor 1 [7] were 31% and 62%, respectively. Moreover, the Ki on Cannabinoid receptor 2 [4] came out at 1.44 µM; at Cannabinoid receptor 1 [5], 3.15 µM.

For `CCCc1ccc(O)c(-c2cc(CCC)ccc2O)c1`, the inhibition entry in experiment [1] and in experiment [2] was “inactive” throughout. Besides, the EC50 on Cannabinoid receptor 2 [10] is 0.17 µM; on Cannabinoid receptor 1 [8] it was 9.01 µM. In addition, the inhibition in experiment [3] worked out at 96%. For the same compound, in [11], the Kb came to 13.3 µM. Moreover, the Efficacy at Cannabinoid receptor 1 [7] was determined as 124%; on Cannabinoid receptor 2 [12] it was 49%. Further, the Ki at Cannabinoid receptor 2 [4] worked out at 0.416 µM; at Cannabinoid receptor 1 [5], 2.26 µM.

In the case of `C/C=C/c1ccc(O)c(-c2cc(/C=C/C)ccc2O)c1`, the inhibition result in [1] and in experiment [2] was “inactive” in each case. The inhibition in experiment [3] was 0%. In addition, the Efficacy stood at 55% at Cannabinoid receptor 2 [6] and 134% on Cannabinoid receptor 1 [7]. Moreover, the EC50 at Cannabinoid receptor 2 [13] is 8.73 µM; at Cannabinoid receptor 1 [8], above 10 µM. Moreover, the Ki at Cannabinoid receptor 2 [4] is 3.14 µM; at Cannabinoid receptor 1 [5], above 10 µM.

On to `CCCCCCC(C)(C)c1ccc([C@@H]2C[C@H](O)CC[C@H]2CCCO)c(O)c1`, for which, in [3], the inhibition stood at 92%. The Kb in experiment [11] amounted to 1.89 µM.
